Measured values reported in ChEMBL document CHEMBL5724801, “EUbOPEN Chemogenomics Library - Multiplex” (2024).
Values joined by “and” are separate entries in the source; they are usually repeats but may differ in a detail not shown here. Equal values may be shown once.

Tested on: U2OS
Test: Multiplex assay against U2OS
Type: toxicity, cell-based
Conditions: human
Procedure, shortened: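 Cells were classed with CellPathfinder machine-learning gating, first as Hoechst high-intensity objects or normal cells, then (normal cells) as healthy, pyknosed or fragmented nuclei, and finally (pyknosed cells) as mitotic or apoptotic. Staining of live cells at seeding used Hoechst33342, BioTracker Green Microtubule Cytoskeleton Dye, MitoTracker Red and Annexin V Alexa Fluor 680, with imaging on a CQ1 microscope at 37°C and 5% CO2 after compound addition. Tubulin, mitochondrial-mass and membrane-permeability phenotypes are per cents of healthy-nucleus cells.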

[1] = 12 h, 1 µM, compound concentration 1 uM
[2] = 12 h, 10 µM, compound concentration 10 uM
[3] = 24 h, 1 µM, compound concentration 1 uM
[4] = 24 h, 10 µM, compound concentration 10 uM
[5] = 48 h, 1 µM, compound concentration 1 uM
[6] = 48 h, 10 µM, compound concentration 10 uM

c1cc(OCCCN2CCCCC2)ccc1CN1CCCCC1 [JNJ-5207852]
Population Apoptotic (%) [1]: 76% and 58%
Population Fragmented Nuclei (%) [1]: 29% and 25%
Population Healthy Nuclei (%) [1]: 65% and 62%
Population Hoechst High Intensity Objects (%) [1]: 2% and 0%
Population Membrane Permeable-Phenotype (%) [1]: 5% and 7%
Population Mitochondria Different-Phenotype (%) [1]: 3%
Population Mitotic Cells (%) [1]: 23% and 41%
Population Normal (%) [1]: 97% and 99%
Population Pyknosed Nuclei (%) [1]: 5% and 11%
Population Tubulin-Different-Phenotype (%) [1]: 3%
Total Cell Count [1]: 253 and 106
Population Apoptotic (%) [2]: 73% and 85%
Population Fragmented Nuclei (%) [2]: 34% and 13%
Population Healthy Nuclei (%) [2]: 57% and 80%
Population Hoechst High Intensity Objects (%) [2]: 2% and 4%
Population Membrane Permeable-Phenotype (%) [2]: 5% and 7%
Population Mitochondria Different-Phenotype (%) [2]: 3% and 9%
Population Mitotic Cells (%) [2]: 26% and 14%
Population Normal (%) [2]: 97% and 95%
Population Pyknosed Nuclei (%) [2]: 8% and 6%
Population Tubulin-Different-Phenotype (%) [2]: 3% and 6%
Total Cell Count [2]: 228 and 120
Population Apoptotic (%) [3]: 84% and 66%
Population Fragmented Nuclei (%) [3]: 25% and 21%
Population Healthy Nuclei (%) [3]: 65% and 68%
Population Hoechst High Intensity Objects (%) [3]: 1% and 0%
Population Membrane Permeable-Phenotype (%) [3]: 3% and 4%
Population Mitochondria Different-Phenotype (%) [3]: 2%
Population Mitotic Cells (%) [3]: 16% and 33%
Population Normal (%) [3]: 98% and 100%
Population Pyknosed Nuclei (%) [3]: 8% and 10%
Population Tubulin-Different-Phenotype (%) [3]: 2% and 4%
Total Cell Count [3]: 287 and 119
Population Apoptotic (%) [4]: 82% and 84%
Population Fragmented Nuclei (%) [4]: 28% and 10%
Population Healthy Nuclei (%) [4]: 62% and 80%
Population Hoechst High Intensity Objects (%) [4]: 1%
Population Membrane Permeable-Phenotype (%) [4]: 4% and 8%
Population Mitochondria Different-Phenotype (%) [4]: 3% and 5%
Population Mitotic Cells (%) [4]: 17% and 15%
Population Normal (%) [4]: 98%
Population Pyknosed Nuclei (%) [4]: 8%
Population Tubulin-Different-Phenotype (%) [4]: 3% and 8%
Total Cell Count [4]: 271 and 157
Population Apoptotic (%) [5]: 82% and 76%
Population Fragmented Nuclei (%) [5]: 21% and 19%
Population Healthy Nuclei (%) [5]: 69% and 71%
Population Hoechst High Intensity Objects (%) [5]: 2% and 3%
Population Membrane Permeable-Phenotype (%) [5]: 4% and 9%
Population Mitochondria Different-Phenotype (%) [5]: 2% and 4%
Population Mitotic Cells (%) [5]: 17% and 23%
Population Normal (%) [5]: 97% and 96%
Population Pyknosed Nuclei (%) [5]: 8%
Population Tubulin-Different-Phenotype (%) [5]: 4% and 3%
Total Cell Count [5]: 400 and 152
Population Apoptotic (%) [6]: 86% and 93%
Population Fragmented Nuclei (%) [6]: 22% and 14%
Population Healthy Nuclei (%) [6]: 70% and 78%
Population Hoechst High Intensity Objects (%) [6]: 2% and 1%
Population Membrane Permeable-Phenotype (%) [6]: 7% and 6%
Population Mitochondria Different-Phenotype (%) [6]: 3% and 2%
Population Mitotic Cells (%) [6]: 13% and 6%
Population Normal (%) [6]: 97% and 98%
Population Pyknosed Nuclei (%) [6]: 6%
Population Tubulin-Different-Phenotype (%) [6]: 5% and 4%
Total Cell Count [6]: 345 and 245

CN(C)Cc1cccc(NC(=C2C(=O)Nc3cc(C(=O)N(C)C)ccc32)c2ccccc2)c1
Population Apoptotic (%) [1]: 28.26% and 30.43%
Population Fragmented Nuclei (%) [1]: 2.06% and 3.41%
Population Healthy Nuclei (%) [1]: 87.39% and 83.52%
Population Hoechst High Intensity Objects (%) [1]: 0%
Population Membrane Permeable-Phenotype (%) [1]: 0.52% and 6.8%
Population Mitochondria Different-Phenotype (%) [1]: 0% and 12.24%
Population Mitotic Cells (%) [1]: 71.74% and 69.57%
Population Normal (%) [1]: 100%
Population Pyknosed Nuclei (%) [1]: 10.55% and 13.07%
Population Tubulin-Different-Phenotype (%) [1]: 2.1% and 0.68%
Total Cell Count [1]: 436 and 176
Population Apoptotic (%) [2]: 55.32% and 60.53%
Population Fragmented Nuclei (%) [2]: 3.8% and 4.6%
Population Healthy Nuclei (%) [2]: 81.33% and 73.56%
Population Hoechst High Intensity Objects (%) [2]: 0%
Population Membrane Permeable-Phenotype (%) [2]: 17.12% and 38.28%
Population Mitotic Cells (%) [2]: 44.68% and 39.47%
Population Normal (%) [2]: 100%
Population Pyknosed Nuclei (%) [2]: 14.87% and 21.84%
Population Tubulin-Different-Phenotype (%) [2]: 58.37% and 42.19%
Total Cell Count [2]: 316 and 174
Population Apoptotic (%) [3]: 51.56% and 40%
Population Fragmented Nuclei (%) [3]: 1.88% and 1.95%
Population Healthy Nuclei (%) [3]: 87.2% and 85.85%
Population Hoechst High Intensity Objects (%) [3]: 0.17% and 0%
Population Membrane Permeable-Phenotype (%) [3]: 1.76% and 3.98%
Population Mitotic Cells (%) [3]: 48.44% and 60%
Population Normal (%) [3]: 99.83% and 100%
Population Pyknosed Nuclei (%) [3]: 10.92% and 12.2%
Population Tubulin-Different-Phenotype (%) [3]: 1.96% and 2.27%
Total Cell Count [3]: 587 and 205
Population Apoptotic (%) [4]: 70.87% and 69.84%
Population Fragmented Nuclei (%) [4]: 5.07% and 6.21%
Population Healthy Nuclei (%) [4]: 65.92% and 58.19%
Population Hoechst High Intensity Objects (%) [4]: 0.28% and 0%
Population Membrane Permeable-Phenotype (%) [4]: 18.8% and 30.1%
Population Mitotic Cells (%) [4]: 29.13% and 30.16%
Population Normal (%) [4]: 99.72% and 100%
Population Pyknosed Nuclei (%) [4]: 29.01% and 35.59%
Population Tubulin-Different-Phenotype (%) [4]: 47.86% and 58.25%
Total Cell Count [4]: 356 and 177
Population Apoptotic (%) [5]: 54.74% and 41.51%
Population Fragmented Nuclei (%) [5]: 2.6% and 1.21%
Population Healthy Nuclei (%) [5]: 87.9% and 82.73%
Population Hoechst High Intensity Objects (%) [5]: 0%
Population Membrane Permeable-Phenotype (%) [5]: 1.02% and 2.56%
Population Mitochondria Different-Phenotype (%) [5]: 0% and 5.13%
Population Mitotic Cells (%) [5]: 45.26% and 58.49%
Population Normal (%) [5]: 100%
Population Pyknosed Nuclei (%) [5]: 9.5% and 16.06%
Population Tubulin-Different-Phenotype (%) [5]: 0.57% and 2.56%
Population Apoptotic (%) [6]: 82.42% and 88.41%
Population Fragmented Nuclei (%) [6]: 3.22% and 2.72%
Population Healthy Nuclei (%) [6]: 72.39% and 59.78%
Population Hoechst High Intensity Objects (%) [6]: 0%
Population Mitochondria Different-Phenotype (%) [6]: 14.07% and 38.18%
Population Mitotic Cells (%) [6]: 17.58% and 11.59%
Population Normal (%) [6]: 100%
Population Pyknosed Nuclei (%) [6]: 24.4% and 37.5%
Population Tubulin-Different-Phenotype (%) [6]: 61.85% and 69.09%
Total Cell Count [6]: 373 and 184
